Bioassay records from PubChem BioAssay.
Most compounds without a hit are left out; they make up all but 2.2% or so of the library.
Myeloid diff 2: promotes myeloid progenitor differentiation; ER-HoxA9 myeloid progenitors, lysozyme-GFP differentiation, flow cytometry; AID 624256; actives 1% (n = 360,000); calls only at 10 µM;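 active = normalized GFP-positive differentiation at or above the plate's own cutoff, the solvent-only control mean plus 3 SD; inconclusive = no clear call, values can overlap the other calls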;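 note: cells exposed to compound for four days before flow analysis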
HNF4A DNA FP: change in binding of human HNF4 alpha to DNA; P41235; actives 0.3% (n = 360,000); HNF4a-FITC DNA binding, fluorescence polarization, 1 h; activity change, % at 10 µM; in the data active = activity change above about 30%, passing the limit was not always enough
Target sequence (P41235 whole entry, looked up): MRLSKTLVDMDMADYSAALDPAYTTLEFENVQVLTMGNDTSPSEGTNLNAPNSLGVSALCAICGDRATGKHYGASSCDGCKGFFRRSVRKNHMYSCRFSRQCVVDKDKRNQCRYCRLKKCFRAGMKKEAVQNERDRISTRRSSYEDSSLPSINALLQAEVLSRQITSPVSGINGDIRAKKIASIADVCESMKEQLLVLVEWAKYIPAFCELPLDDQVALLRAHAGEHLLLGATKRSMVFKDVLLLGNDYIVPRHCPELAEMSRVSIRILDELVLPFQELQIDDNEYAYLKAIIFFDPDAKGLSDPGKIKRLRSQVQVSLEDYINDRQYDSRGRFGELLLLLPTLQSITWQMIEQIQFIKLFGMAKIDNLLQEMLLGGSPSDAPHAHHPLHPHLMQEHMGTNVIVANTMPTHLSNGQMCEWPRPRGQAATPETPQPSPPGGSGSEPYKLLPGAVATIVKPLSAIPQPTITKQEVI
CSN inh: blocks human CSN-mediated cullin deneddylation. Purified CSN, SCF-Nedd8-OG deneddylation, fluorescence polarization. inhibition, % at 12.5 µM. actives 0.38% (n = 360,000);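 active = pattern-corrected inhibition above about 35%, with an unprinted fluorescence ratio check between 0.5 and 1.5, limit read from the data, passing the limit was not always enough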
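Material: purified human Csn5 enzyme expressed in HEK293T cells / Medium: Tris buffer pH 7.5, NaCl, DTT, Tween-20, trehalose, ovalbumin / Compound dosing: 12.5 µM single point / Schedule: 90 min incubation of compound, enzyme and substrate at room temperature / Signal: fluorescence polarization of the substrate / Control set: no-enzyme wells high, enzyme-with-substrate wells low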
Granule exo inh: blocks lytic granule exocytosis; TALL-104 LAMP-1 surface exposure, flow cytometry; cells stimulated with thapsigargin and PMA; inhibition, % at 10 µM; actives 0.66% (n = 360,000); AID 651702;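 active = inhibition above about 55%, limit read from the data; inconclusive = no clear call, values can overlap the other calls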
Hits are given with their value.

Screening CC(C)CC1=C/C(=C/c2ccc(-c3ccccc3)o2)C(=O)O1 returned Myeloid diff 2 inactive, HNF4A DNA FP inactive, CSN inh 38.0 and Granule exo inh inactive.
`O=C(Nc1cccc(F)c1)c1cc(S(=O)(=O)N2CCOCC2)ccc1N1CCCC1` gave Myeloid diff 2 inactive, HNF4A DNA FP inactive, CSN inh inactive and Granule exo inh inactive.
`O=C(COc1cc(Cl)ccc1Cl)N1CCNC1=O` gave Myeloid diff 2 inactive, HNF4A DNA FP inactive, CSN inh inactive and Granule exo inh inactive.
Screening CC1CN(c2nc3ccccc3nc2SCC(=O)Nc2cccc(C(F)(F)F)c2)CC(C)O1 (centres undefined) returned Myeloid diff 2 active, HNF4A DNA FP inactive, CSN inh inactive and Granule exo inh inactive.
CN(C)c1cc[n+](CC[n+]2ccc(N(C)C)cc2)cc1 was read as Myeloid diff 2 inactive, HNF4A DNA FP inactive, CSN inh inactive and Granule exo inh inactive.
Screening CN(C)S(=O)(=O)N1CCC(Oc2ccc(C(=O)N3CCCCCCC3)cc2)CC1 returned Myeloid diff 2 inconclusive, HNF4A DNA FP inactive, CSN inh inactive and Granule exo inh inactive.
Screening O=C(COC(=O)c1ccc(Cl)nc1)Nc1cccnc1Cl returned Myeloid diff 2 inactive, HNF4A DNA FP inactive, CSN inh inactive and Granule exo inh inactive.
Screening N#CCCn1c(-c2nonc2NC(=O)c2ccccc2Cl)nc2ccccc21 returned Myeloid diff 2 inactive, HNF4A DNA FP inactive, CSN inh inactive and Granule exo inh inactive.
For COCCNC(=O)NC(=O)CSc1nc(C)c(C)c(C)n1 the results were Myeloid diff 2 active, HNF4A DNA FP inactive, CSN inh inactive and Granule exo inh inactive.
`CC(C)C1OC(CCc2ccccc2)Cc2[nH][nH]c(=O)c21` (centres undefined) gave Myeloid diff 2 inactive, HNF4A DNA FP inactive, CSN inh inactive and Granule exo inh inactive.
Screening O=C1CCCCC(=O)N(c2ccccc2)c2ccccc21 returned Myeloid diff 2 active, HNF4A DNA FP inactive, CSN inh inactive and Granule exo inh inactive.
`Cc1ccc(S(=O)(=O)Nc2ccc(Cl)cc2O)cc1` gave Myeloid diff 2 inactive, HNF4A DNA FP inactive, CSN inh inactive and Granule exo inh inactive.
`COc1ccc(N2CCN(C(=O)c3ccc(S(=O)(=O)N4CCOCC4)cc3)CC2)cc1` gave Myeloid diff 2 active, HNF4A DNA FP inactive, CSN inh inactive and Granule exo inh inactive.
Screening Cc1cc(=O)oc2cc(OCC(=O)N3CCC(O)CC3)c(Cl)cc12 returned Myeloid diff 2 inactive, HNF4A DNA FP inactive, CSN inh inactive and Granule exo inh inactive.
For C(=C\c1ccc2ccccc2n1)/c1ccccc1 the results were Myeloid diff 2 inactive, HNF4A DNA FP inactive, CSN inh inactive and Granule exo inh inactive.
N#C/C(=C/c1ccc([N+](=O)[O-])cc1)C(N)=O was read as Myeloid diff 2 inactive, HNF4A DNA FP inactive, CSN inh inactive and Granule exo inh inactive.
Screening COc1ccc(N2CCN(C(=O)C3Cc4ccccc4CN3C(=O)c3ccccc3)CC2)cc1 (centres undefined) returned Myeloid diff 2 active, HNF4A DNA FP inactive, CSN inh inactive and Granule exo inh inactive.
Cc1cc(Cl)ccc1NNC(N)=S was read as Myeloid diff 2 inactive, HNF4A DNA FP inactive, CSN inh inactive and Granule exo inh 62.
CC(C)Oc1ccc(C(=O)Nc2ccc(N3CCCCC3)cc2)cc1 was read as Myeloid diff 2 inactive, HNF4A DNA FP 82, CSN inh inactive and Granule exo inh inactive.
Cc1cccc2nc(C(=O)Nc3cccc(C(=O)NC4CC4)c3)cn12 was read as Myeloid diff 2 inactive, HNF4A DNA FP inactive, CSN inh inactive and Granule exo inh inactive.
Cc1ccccc1OCCC(=O)OCC(=O)NC1CCS(=O)(=O)C1 (centres undefined) was read as Myeloid diff 2 inactive, HNF4A DNA FP inactive, CSN inh inactive and Granule exo inh inactive.
`N/C(=N\OC(=O)C12CC3CC(CC(C3)C1)C2)c1ccccc1` gave Myeloid diff 2 inactive, HNF4A DNA FP inactive, CSN inh inactive and Granule exo inh inactive.
O=C(O)c1ccc(N=Cc2c(O)ccc3ccccc23)cc1 was read as Myeloid diff 2 inactive, HNF4A DNA FP inactive, CSN inh inactive and Granule exo inh inactive.
`CCOC(=O)CN1C=C(c2ccc3ccccc3n2)C(C[N+](=O)[O-])c2ccccc21` (centres undefined) gave Myeloid diff 2 active, HNF4A DNA FP inactive, CSN inh inactive and Granule exo inh inactive.
Screening O=C1c2ccccc2C(=O)c2c([N+](=O)[O-])ccc(O)c21 returned Myeloid diff 2 inactive, HNF4A DNA FP inactive, CSN inh inactive and Granule exo inh 59.
Screening COc1ccc(-c2nc(CS(=O)CC(=O)NC3CCCC(C)C3C)c(C)o2)cc1OC (centres undefined) returned Myeloid diff 2 active, HNF4A DNA FP inactive, CSN inh inactive and Granule exo inh inactive.
O=C(O)CCC(=O)Nc1cccc(C(=O)Nc2ccc(Br)cc2)c1 was read as Myeloid diff 2 inactive, HNF4A DNA FP 80, CSN inh inactive and Granule exo inh inactive.
`O=C(COC(=O)c1ccc(S(=O)(=O)NCc2ccco2)cc1)Nc1ccc(Cl)cn1` gave Myeloid diff 2 inactive, HNF4A DNA FP inactive, CSN inh 48 and Granule exo inh inactive.
Screening CCN(CC)c1ccc(/C=N/NC(=O)c2cc(C)nc3ccccc23)cc1 returned Myeloid diff 2 inactive, HNF4A DNA FP inactive, CSN inh inactive and Granule exo inh inactive.
For Brc1ccc(C2=CC(c3cccs3)n3ncnc3N2)cc1 (centres undefined) the results were Myeloid diff 2 active, HNF4A DNA FP inactive, CSN inh inactive and Granule exo inh inactive.
For CCOc1ccc(C2C(C(=O)OC)=CN(C(C)c3ccccc3)C=C2C(=O)OC)cc1 (centres undefined) the results were Myeloid diff 2 inactive, HNF4A DNA FP inactive, CSN inh inactive and Granule exo inh inactive.
`Cc1ccc(C(=O)N/N=C/c2c(O)ccc3ccccc23)cn1` gave Myeloid diff 2 inconclusive, HNF4A DNA FP 45, CSN inh inactive and Granule exo inh inconclusive.
For CCN1C(=O)/C(=C/c2ccc(OCc3ccc(C(=O)O)cc3)c(Cl)c2)NC1=S the results were Myeloid diff 2 inactive, HNF4A DNA FP inactive, CSN inh inactive and Granule exo inh inactive.
Screening O=C(CCC(=O)c1cccs1)OCC(=O)N1CCN(C(=O)c2ccco2)CC1 returned Myeloid diff 2 inactive, HNF4A DNA FP 35, CSN inh inactive and Granule exo inh inactive.
Screening CC(C)CCN1C(=O)c2cccc3c(N)ccc(c23)C1=O returned Myeloid diff 2 active, HNF4A DNA FP inactive, CSN inh inactive and Granule exo inh inactive.
CS(=O)(=O)NN1C(=O)c2ccccc2NC1c1ccccc1O (centres undefined) was read as Myeloid diff 2 inactive, HNF4A DNA FP inactive, CSN inh inactive and Granule exo inh inactive.
